Residues, ends and D or L forms follow the SMILES beside them. No end group written: not given here.
How the values were obtained:
[1] = system: 14-3-3 proteins; conditions: cited from earlier work
[2] = molecular target: T1, 14-3-3γ (Homo sapiens, UniProt P61981); assay: AlphaScreen direct binding of biotin-pS259-Raf-1 to GST-14-3-3γ; conditions: increasing GST-14-3-3γ and biotin-pS259-Raf-1 with both beads
T1 sequence (P61981 1-247): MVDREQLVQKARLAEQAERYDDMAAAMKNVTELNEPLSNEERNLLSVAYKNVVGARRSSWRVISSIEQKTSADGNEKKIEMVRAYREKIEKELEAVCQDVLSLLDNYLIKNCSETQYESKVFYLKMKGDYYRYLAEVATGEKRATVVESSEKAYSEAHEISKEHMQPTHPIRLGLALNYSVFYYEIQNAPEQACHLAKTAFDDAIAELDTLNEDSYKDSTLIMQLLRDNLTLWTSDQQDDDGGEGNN
In short: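 Biotinylated pS259-Raf-1 peptide (LSQRSTpSTPNVHM) was titrated with purified GST-14-3-3γ; Z' runs used 100 nM peptide. Anti-GST acceptor beads were added and incubated 30 min, then streptavidin donor beads for 1.5 h. Luminescence was read under dim light. Background wells held one binding component.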

[3] = molecular target: T1, 14-3-3γ; assay: AlphaScreen direct binding of GST-R18 to biotin-14-3-3γ; conditions: GST-R18 5 nM to 500 nM; biotin-14-3-3γ 5 nM or 10 nM
In short: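 His-14-3-3γ expressed in E. coli BL21(DE3), Ni2+-column purified, desalted, then biotinylated with sulfo-NHS-LC-biotin. GST-R18 expressed in E. coli. Anti-GST acceptor beads added, then streptavidin donor beads 30 min later. Read after 1.5 h at room temperature under dim light. Background wells held one component. Triplicate, mean ± SD.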

[4] = molecular target: GST-14-3-3γ (UniProt P61981); assay: AlphaScreen or HTRF
[5] = molecular target: biotinylated His-14-3-3γ (UniProt P61981); assay: AlphaScreen or HTRF
[6] = molecular target: T2, GST-14-3-3γ (UniProt P61981 1-247); assay: AlphaScreen or HTRF
T2 sequence (looked up): T1 sequence (P61981 1-247)

[7] = molecular target: T3, biotinylated His-14-3-3γ (UniProt P61981 1-247, biotin (EZ-Link sulfo-NHS-LC-biotin; sites not stated)); assay: AlphaScreen or HTRF
T3 sequence (looked up): T1 sequence (P61981 1-247)

In the case of CSCC[C@H](NC(=O)[C@H](CC(N)=O)NC(=O)[C@H](C)NC(=O)[C@H](CCC(=O)O)NC(=O)[C@H](CC(C)C)NC(=O)[C@H](CC(=O)O)NC(=O)[C@H](CC(C)C)NC(=O)[C@H](Cc1c[nH]c2ccccc12)NC(=O)[C@H](CO)NC(=O)[C@H](CC(C)C)NC(=O)[C@H](CC(=O)O)NC(=O)[C@H](CCCNC(=N)N)NC(=O)[C@@H]1CCCN1C(=O)[C@@H](NC(=O)[C@H](CS)NC(=O)[C@H](Cc1c[nH]cn1)NC(=O)[C@@H]1CCCN1)C(C)C)C(=O)N[C@@H](CS)C(=O)N[C@@H](CC(C)C)C(=O)N1CCC[C@H]1C(=O)O [R18] (H-PHCVPRDLSWLDLEANMCLP-OH; N-terminus and C-terminus assumed), the “effect of GST fusion on efficacy of R18 for 14-3-3 binding” value ([1]; GST fusion of R18, ref [10]) is given as “no detectable effect on the efficacy of R18 for 14-3-3 binding”, the “competition with natural proteins for binding of 14-3-3 (in words)” value ([1]; ref [17]) is given as “can effectively compete with other natural proteins for the binding of 14-3-3 proteins” and the “affinity for 14-3-3 proteins (in words)” value ([1]; unphosphorylated peptide from phage display, ref [10]) is given as “exhibits a high affinity for 14-3-3 proteins”.

For “Biotin-LSQRSTpSTPNVHM [biotin-pS259-Raf-1]”, the “Alpha signal with increasing concentration (in words)” value [2] was “dose-dependent increase in Alpha signal”.

In the case of “GST-R18: GST-tagged R18 protein-peptide fusion, purified from bacterial cells (PHCVPRDLSWLDLEANMCLP; cysteine pairing not given here; also: GST tag fused, end not given here)”, the “Alpha signal with increasing concentration (in words)” value [3] is reported as “induced the robust production of Alpha signal in a dose-dependent manner”.

For pS967-ASK1 peptide, the IC50 [4] was 535 nM and the IC50 [5] was 549 nM.

PHCVPRDLSWLDLEANMCLP [untagged R18 peptide] gave an IC50 [6] of 35.7 ± 1.1 nM and an IC50 [7] of 28 ± 1.1 nM.
